Assay outcomes from PubChem BioAssay.
Hits are enriched below; roughly 2.8% of the tested compounds scored in any of these assays.
NPY1 pot ag = potentiators or agonists of human neuropeptide Y receptor Y1; NPY-Y1 expressing cells, potentiator/agonist activation; activation, % at 3.6 µM; P25929; 220,000 tested, 0.37% active; AID 1304; in the data active = activation above about 33%, passing the limit was not always enough;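 also: cells stimulated with NPY at EC10 then isoproterenol at EC100; 0% = low agonist plus stimulus and 100% = saturating agonist plus stimulus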
Target sequence (P25929 whole entry, looked up): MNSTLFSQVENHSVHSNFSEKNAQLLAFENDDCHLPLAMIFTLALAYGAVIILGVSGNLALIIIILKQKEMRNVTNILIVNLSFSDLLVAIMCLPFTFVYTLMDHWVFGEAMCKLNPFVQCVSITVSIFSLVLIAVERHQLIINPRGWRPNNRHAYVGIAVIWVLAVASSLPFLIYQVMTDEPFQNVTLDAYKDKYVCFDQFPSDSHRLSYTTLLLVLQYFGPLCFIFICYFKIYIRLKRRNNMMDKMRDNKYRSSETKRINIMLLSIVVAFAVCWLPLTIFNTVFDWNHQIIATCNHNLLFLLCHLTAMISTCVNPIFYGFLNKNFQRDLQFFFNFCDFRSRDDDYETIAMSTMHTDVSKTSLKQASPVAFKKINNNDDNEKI
EP2 antag = EP2 receptor (human) inhibition; C6 glioma cells expressing human EP2, cAMP TR-FRET; cells stimulated with saturating PGE2; 260,000 tested, 0.52% active; P43116; inhibition, % at 25 µM; AID 1422;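 active = percent inhibition above 40 after rounding to a whole number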;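 also: rat C6 glioma host cells with rolipram phosphodiesterase inhibitor present; the protocol text gives 20 µM as final concentration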
EP2 modulator = modulators of human EP2 prostaglandin E2 receptor | EP2-expressing cells, cAMP HTRF FRET, PGE2 co-stimulation | 260,000 tested, 0.83% active | induction, % at 25 µM | P43116;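 active = compounds whose cAMP rise, as percent of the full-agonist control response, exceeds 60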;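 also: rat C6 glioma line stably carrying human EP2 under a CMV promoter; the protocol text gives 20 µM as final concentration; 100% = response of wells given 1 µM PGE2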
NPY Y1 blocker = blocks the human neuropeptide Y Y1 receptor; P25929; HEK293-CNG Y1 cells, membrane potential fluorescence; NPY at EC95, then isoproterenol; inhibition, % at 3.6 µM; 200,000 tested, 1% active; AID 1040;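 active = inhibition above the campaign mean inhibition of all tested compounds plus 3 SD, cut at about 20% in these data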;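 also: 0% = DMSO wells given NPY plus isoproterenol and 100% = isoproterenol alone without NPY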
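Material: Y1- and CNG-channel-expressing HEK293 cells / Probe or stimulus: NPY 25 nM then isoproterenol 1 µM plus Ro 20-1724 25 µM / Doses: 3.6 µM single dose, DMSO 0.4% / Schedule: compound incubation 1 h at room temperature, readout 45 min post-stimulation / Signal: membrane potential fluorescence / Benchmarks: isoproterenol-only wells as full block versus NPY-plus-isoproterenol wells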
NPY Y2 blocker = NPY-Y2 (human) receptor antagonism. 140,000 tested, 0.99% active. inhibition, % at 2.7 µM. P49146. NPY-Y2 expressing cells, antagonist mode; in the data active = inhibition above about 17%;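 also: 0% = vehicle with agonist challenge and 100% = reference antagonist with challenge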
NPY-Y2 PAM-ag = human NPY-Y2 potentiation or agonism, primary screen; activation, % at 3.6 µM; AID 1359; cells expressing NPY-Y2, potentiator/agonist read-out; 220,000 tested, 0.45% active; in the data active = activation above about 27%;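 also: cells stimulated with NPY near EC25 plus isoproterenol at EC100; 0% = vehicle plus submaximal agonist and 100% = vehicle plus saturating agonist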
The depositor's hits bear a star; / = no result given; ! = not active in a repeat.

SMILES | NPY1 pot ag | EP2 antag | EP2 modulator | NPY Y1 blocker | NPY Y2 blocker | NPY-Y2 PAM-ag
CC(C)C(=O)NC(c1ccc(N(C)C)cc1)c1cc(Cl)c2cccnc2c1O (centres undefined) | / | 24 | -3 | / | / | /
CC1CCN(c2nc3c(c(=O)n(C)c(=O)n3C)n2CCSc2nc3ccccc3s2)CC1 | -5 | 9 | 61* | 9 | 0 | 3
C[C@H](CCC(=O)O)[C@H]1CC[C@H]2[C@@H]3[C@H](O)C[C@@H]4C[C@H](O)CC[C@]4(C)[C@H]3C[C@H](O)[C@]12C | / | 12 | / | / | / | /
c1ccc(CN2CCC3(CC2)SSC2(CCN(Cc4ccccc4)CC2)SS3)cc1 | / | 45* | 28 | / | / | /
CN1CCN(CCCN2c3ccccc3Sc3ccc(C(F)(F)F)cc32)CC1 | 0 | 41*! | -21 | 1 | 0 | 17
Cc1ccccc1S(=O)(=O)Nc1nc2ccccc2nc1N1CCc2ccccc2C1 | -27 | 12 | 61* | 10 | 11 | -11
O=C(O)CCC(O)=C1S(=O)(=O)OCCOS1(=O)=O | / | 43* | 29 | / | / | /
CCCCc1c(C)nc2ccc(Br)cc2c1SCCC#N | -65 | 12 | 56 | 17 | 12 | -22
CN1CCN(CC(=O)N2c3ccccc3Sc3cc4ccccc4cc32)CC1 | / | 45* | -10 | / | / | /
CCOc1ccc(NC(=S)Nc2ccc3nsnc3c2)cc1 | -22 | 44* | -119 | 9 | 5 | -10
Cc1cc(C)nc(N/N=C/c2ccccc2Cl)n1 | 12 | 11 | -20 | / | / | -21
S=C(NCCc1ccccc1)N/N=C/c1c(Cl)cccc1Cl | -41 | 4 | 3 | 22* | 23* | -17
Cc1ccc2ncccc2c1[N+](=O)[O-] | 6 | 7 | 6 | 1 | 1 | 14
Cc1cc2cc(CN(Cc3ccco3)Cc3nnnn3C3CCCCC3)c(=O)[nH]c2cc1C | / | 14 | 44 | / | / | /
CC12CC3CC(C)(C1)CC(CN1CCOCC1)(C3)C2 | 11 | 12 | 35 | -6 | 7 | -4
CCOC(=O)c1ccccc1NC(=O)N1CCn2c(C)ccc2C1CC (centres undefined) | -20 | 0 | 64* | 4 | 9 | 1
CN(C)C/C=C(/c1ccc(Br)cc1)c1cccnc1 | / | 43*! | 1 | / | / | /
CCOC(=O)Cc1csc(NC(=O)CSc2nc3ccc(OC)cc3cc2C#N)n1 | / | 12 | -65 | / | / | /
Cc1ccc(NC(=O)NCc2ccc3c(c2)OCO3)cc1C | -18 | 3 | -15 | 0 | / | -17
O=C(N/N=C/c1ccccc1)NC1CCCCC1 | 2 | 5 | 64* | -4 | 3 | 4
O=c1c2sccc2[nH]c(=S)n1-c1ccccc1 | -14 | 5 | -22 | / | / | 7
COCCCn1c(=N)c(C(=O)NC2CCCCC2)cc2c(=O)n3ccccc3nc21 | -11 | 15 | 11 | 15 | 20* | 14
Cc1cccc(C(=O)Nc2ccc(N3CCN(C(=O)C(C)C)CC3)c(Cl)c2)c1 | / | 12 | -31 | / | / | /
COc1ccc(S(=O)(=O)N2CCCC(C(=O)Nc3cc(C)ccc3OC)C2)cc1 (centres undefined) | / | 11 | -48 | / | / | /
CCc1nn(CC(=O)NCCOC)c(=O)c2cc3sccc3n12 | / | / | -6 | / | / | /
SMILES | NPY1 pot ag | EP2 antag | EP2 modulator | NPY Y1 blocker | NPY Y2 blocker | NPY-Y2 PAM-ag
COCCNC(=O)CN(C(=O)CCC(=O)Nc1nccs1)c1ccc(C)cc1C | / | 10 | -22 | / | / | /
Cc1ccc(-c2nnn(CC(=O)N(c3ccc(Cl)cc3)C(C(=O)NC(C)(C)C)c3ccco3)n2)o1 (centres undefined) | / | 7 | 34 | / | / | /
C[N+](C)(C)CCN(Cc1cccs1)c1ccccn1 | / | 55* | 14 | / | / | /
COc1ccc(S(=O)(=O)Nc2cccc(Cl)c2)cc1OC | 68* | 6 | -4 | -15 | 0 | 58*
COc1ccc(CC(=O)N2CCN(C(=O)Cc3ccc(OC)cc3)CC2)cc1 | 5 | / | 15 | 3 | 3 | 20
COc1ccc(NC(=O)O/N=C2/CCCc3ccc(OC)cc32)cc1 | 98* | 16 | 9 | 3 | 5 | -4
CC(C)c1ccc(O)c(O)c(=O)c1 (tested in a mixture with another compound) | / | 41* | 48 | / | / | /
CCOC(=O)C1CCN(C(=O)COc2ccccc2)CC1 | / | 7 | -31 | / | / | /
Oc1cc(-n2cccn2)c(O)cc1-n1cccn1 | 5 | 114* | -47 | / | / | 6
CCc1ccccc1NC(=S)N(Cc1ccco1)Cc1cc2cc(C)ccc2[nH]c1=O | / | 9 | 87* | / | / | /
C/C=C(\C)C(=O)OC1c2c(ccc3ccc(=O)oc23)OC(C)(C)C1OC(C)=O (centres undefined) | -17 | 15 | -42 | 4 | 10 | -2
COc1ccc(N(C)S(=O)(=O)c2cccc(C(=O)Nc3cc(OC)ccc3OC)c2)cc1 | -12 | 6 | -49 | 6 | / | -1
COC(=O)C1=C(C)NC2=C(C(=O)CCC2)C1c1cn(Cc2ccc(Cl)cc2Cl)nc1-c1ccccc1 (centres undefined) | -66 | 11 | 32 | 65* | 19* | -28
CC1CCCCC1NC(=O)COC(=O)c1ccccc1NC(=O)c1ccco1 (centres undefined) | -32 | 15 | 3 | 30* | 19* | -8
CC[C@H](Cn1ncc2ccccc2c1=O)NC(=O)Cc1ccc(OC)cc1 | / | / | 0 | / | / | /
O=c1ccc2cc3c4c(c2o1)CCCN4CCC3 | -3 | 7 | -51 | 5 | / | 0
CCC(C)NC(=O)CSc1nc2c(C)ccc(C)c2cc1C#N (centres undefined) | / | 13 | -5 | / | / | /
Cc1ccnc(-n2cccc2CN(CCCn2ccnc2)Cc2ccc(C)o2)c1 | / | 13 | 15 | / | / | /
Cc1ccc(NC2=C/C(=N\S(=O)(=O)c3cccs3)c3ccccc3C2=O)c(C)c1 | 48* | 44* | -36 | -15 | -9 | 62*
Nc1cc(-c2cccs2)nn(CC(=O)Nc2ccc(C(F)(F)F)cc2)c1=O | / | 3 | -57 | / | / | /
COc1ccc(-c2nnc(SCC(=O)Nc3ccc(C)cc3)n2C)cc1OC | / | 5 | 3 | / | / | /
CC1(C)C2CCC1(CS(=O)(=O)N1CCOCC1)C(=O)C2 (centres undefined) | 8 | 96* | 0 | 0 | 1 | -5
S=c1[nH]cc(-c2ccccc2)n1-c1cccc(Cl)c1 | 39* | 6 | -5 | -6 | -2 | 32*
Cc1ccc(C(=O)c2no[n+]([O-])c2C(=O)c2ccc(C)cc2)cc1 | -18 | 50* | -45 | 5 | 8 | -18
Cc1cc(N2CCC(C(=O)Nc3ccc(F)cc3)CC2)nc(-c2ccccc2)n1 | -16 | 10 | -58 | -3 | 3 | 7
Cn1nnc2c[n+](CC(=O)c3ccc4ccccc4c3)cc(Br)c21 | 47* | 11 | 22 | / | / | 57*
O=C(/C=C/c1ccc2c(c1)OCO2)NCCSCc1ccc(Cl)cc1 | -37 | 3 | -24 | 37* | 23* | -16
COC(=O)c1nn(-c2ccccc2)c2nnc(Cc3ccc(C)cc3)c(=O)n12 | 0 | 6 | 15 | 3 | 1 | -2
